Data reported in ChEMBL document CHEMBL4350958, “Rational Design of Short Peptide Variants by Using Kunitzin-RE, an Amphibian-Derived Bioactivity Peptide, for Acquired Potent Broad-Spectrum Antimicrobial and Improved Therapeutic Potential of Commensalism Coinfection of Pathogens” (J Med Chem, 2019).
Values after ≈ are worked out from the molar mass of the structure shown.

Assays:
Escherichia coli [1] = assay: Antibacterial activity against Escherichia coli ATCC 25922 measured after 18 to 24 hrs in presence of ZnCl2; format: functional
Escherichia coli [2] = assay: Antibacterial activity against Escherichia coli UB1005 measured after 24 hrs; format: functional
Method in brief: (§1)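 Broth microdilution adapted from NCCLS. Mid-log bacteria were diluted in MHB to a final (0.5–1) × 10^5 CFU mL−1. Peptides were serially diluted in 0.2% BSA and mixed with an equal volume of cells. After 24 h at 37 °C, MIC was read at A492 as the lowest concentration inhibiting 95% of growth. At least three independent experiments, each with three technical replicates.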

Staphylococcus aureus [3] = assay: Bactericidal activity against Staphylococcus aureus ATCC 25923 incubated for 24 hrs followed by replating on agar plate and measured after overnight incubation; format: functional; conditions: for MBC: ATCC 25923, 24 h, read-out: MBC>99.9
Method in brief: (§2)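 After the 24 h, 37 °C MHB microdilution MIC assay, 50 μL from each well was plated on agar and incubated overnight. MBC taken as lowest peptide concentration killing >99.9% of cells. At least three independent experiments, each with three technical replicates.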

[4] = Therapeutic index, ratio of MHC10 for hemolytic activity in human RBC to MIC95 against Candida parapsilosis cgmcc2.3989; format: toxicity; conditions: human red blood cells (erythrocytes), read-out: TI
Method in brief: (§3)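 Therapeutic index = MHC divided by MIC. MHC is the lowest concentration giving >10% lysis of human RBC (1 h, 37 °C, 1-128 µM, A576). MIC is 95% growth inhibition by broth microdilution: bacteria in MHB 24 h at 37 °C; Candida in MOPS-buffered RPMI 1640 at (0.5–1) × 10^3 CFU mL−1, 48 h at 28 °C.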

Staphylococcus aureus [5] = assay: Bactericidal activity against methicillin-resistant Staphylococcus aureus ATCC 43300 incubated for 24 hrs followed by replating on agar plate and measured after overnight incubation; format: functional; conditions: for MBC: ATCC 43300, 24 h, read-out: MBC>99.9; method in brief: as §2
Candida albicans [6] = assay: Antifungal activity against Candida albicans cgmcc2.2086 measured after 48 hrs in presence of FeCl by broth microdilution method; format: functional
[7] = Conformational stability in pH 7.4 sodium phosphate buffer assessed as absorption spectra at minimum dichroic band at 35 uM by CD spectra analysis; format: physicochemical; conditions: pH 7.4, 35 µM
Method in brief: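 CD spectra from 190 to 250 nm of peptide at 35 μM in 10 mM PBS, 30 mM SDS micelles or 50% TFE, recorded in a 1.0-mm quartz cell. Ellipticity was converted to mean residue ellipticity. Three independent scans, each averaged over more than 3 runs.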

Pseudomonas aeruginosa [8] = assay: Antibacterial activity against Pseudomonas aeruginosa ATCC 27853 measured after 24 hrs; format: functional; method in brief: as §1
Staphylococcus aureus [9] = assay: Antibacterial activity against Staphylococcus aureus ATCC 29213 measured after 18 to 24 hrs in presence of ZnCl2; format: functional
Method in brief: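 MIC broth microdilution (MHB, 0.2% BSA peptide diluent, A492, 95% inhibition) run in the presence of physiological salts at final concentrations of 6 μM NH4Cl or 8 μM ZnCl2. Three independent assays, each with three technical replicates.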

Candida tropicalis = assay: Antifungal activity against Candida tropicalis cgmcc2.1975 measured after 48 hrs by broth microdilution method; format: functional
Method in brief: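 Modified CLSI M27-A2 microdilution. Yeast colonies were diluted in MOPS-buffered RPMI 1640 to a final (0.5–1) × 10^3 CFU mL−1 and mixed with an equal volume of peptide serially diluted in 0.2% BSA. After 48 h at 28 °C, MIC was read at A492 as the lowest concentration inhibiting 95% of growth. At least three independent experiments, each with three technical replicates.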

[10] = Bactericidal activity against Salmonella pullorum ATCC 7913 incubated for 24 hrs followed by replating on agar plate and measured after overnight incubation; format: functional, Salmonella enterica subsp. enterica serovar Pullorum; conditions: Salmonella enterica, ATCC 7913, 24 h; read-out: MBC>99.9
Method in brief: (§4)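 Mid-log bacteria diluted in MHB to (0.5–1) × 10^5 CFU/mL and mixed 1:1 with peptide serially diluted in 0.2% BSA. After 24 h at 37 °C, 50 μL of each mixture was plated on agar and incubated overnight. MBC taken as the lowest concentration killing >99.9% of cells. At least three independent experiments, each with three technical replicates.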

Escherichia coli [11] = assay: Antibacterial activity against Escherichia coli ATCC 25922 measured after 24 hrs; format: functional; method in brief: as §1
Staphylococcus aureus [12] = assay: Antibacterial activity against Staphylococcus aureus ATCC 29213 measured after 18 to 24 hrs in presence of CaCl2; format: functional
Staphylococcus aureus [13] = assay: Antibacterial activity against Staphylococcus aureus ATCC 29213 measured after 18 to 24 hrs in presence of MgCl2; format: functional
[14] = tested on: Staphylococcus epidermidis; assay: Bactericidal activity against Staphylococcus epidermidis ATCC 12228 incubated for 24 hrs followed by replating on agar plate and measured after overnight incubation; format: functional; conditions: for MBC: ATCC 12228, 24 h, read-out: MBC>99.9; method in brief: as §4
Pseudomonas aeruginosa [15] = assay: Bactericidal activity against Pseudomonas aeruginosa ATCC 27853 incubated for 24 hrs followed by replating on agar plate and measured after overnight incubation; format: functional; conditions: for MBC: ATCC 27853, 24 h, read-out: MBC>99.9; method in brief: as §4
Escherichia coli [16] = assay: Antibacterial activity against Escherichia coli ATCC 25922 measured after 18 to 24 hrs in presence of NaCl; format: functional
Candida albicans [17] = assay: Antifungal activity against Candida albicans cgmcc2.2086 measured after 48 hrs in presence of KCl by broth microdilution method; format: functional
Candida albicans [18] = assay: Antifungal activity against Candida albicans cgmcc2.2086 measured after 48 hrs in presence of MgCl by broth microdilution method; format: functional
Salmonella typhimurium = assay: Antibacterial activity against Salmonella typhimurium C7731 measured after 24 hrs; format: functional, Salmonella enterica subsp. enterica serovar Typhimurium; method in brief: as §1
[19] = tested on: Staphylococcus epidermidis; assay: Antibacterial activity against Staphylococcus epidermidis ATCC 12228 measured after 24 hrs; format: functional; method in brief: as §1
Escherichia coli [20] = assay: Antibacterial activity against Escherichia coli ATCC 25922 measured after 18 to 24 hrs in presence of MgCl2; format: functional
[21] = Therapeutic index, ratio of MHC10 for hemolytic activity in human RBC to MIC95 against Candida albicans cgmcc2.2086; format: toxicity; conditions: human red blood cells (erythrocytes), read-out: TI; method in brief: as §3
[22] = Therapeutic index, ratio of MHC10 for hemolytic activity in human RBC to MIC95 against Staphylococcus aureus ATCC 29213; format: toxicity; conditions: human red blood cells (erythrocytes), read-out: TI; method in brief: as §3
Escherichia coli [23] = assay: Antibacterial activity against Escherichia coli K88 measured after 24 hrs; format: functional; method in brief: as §1
Escherichia coli [24] = assay: Bactericidal activity against Escherichia coli K88 incubated for 24 hrs followed by replating on agar plate and measured after overnight incubation; format: functional; conditions: for MBC: K88, 24 h, read-out: MBC>99.9; method in brief: as §4
[25] = Therapeutic index, ratio of MHC10 for hemolytic activity in human RBC to MIC95 against methicillin-resistant Staphylococcus aureus ATCC 43300; format: toxicity; conditions: human red blood cells (erythrocytes), read-out: TI; method in brief: as §3
[26] = Salmonella enterica, C7731, 24 h

Molecule | MIC95 (Escherichia coli [1]) | MIC95 (Escherichia coli [2]; UB1005, 24 h) | MBC (Staphylococcus aureus [3]) | MBC (Staphylococcus aureus [5]) | MIC95 (Candida albicans [6]; cgmcc2.2086, 48 h) | MIC95 (Pseudomonas aeruginosa [8]; ATCC 27853, 24 h) | MIC95 (Staphylococcus aureus [9]) | MIC95 (Candida tropicalis; cgmcc2.1975, 48 h) | MBC [10] | MIC95 (Escherichia coli [11]; ATCC 25922, 24 h) | MIC95 (Staphylococcus aureus [12]) | MIC95 (Staphylococcus aureus [13]) | MBC [14] | MBC (Pseudomonas aeruginosa [15]) | MIC95 (Escherichia coli [16]) | MIC95 (Candida albicans [17]; cgmcc2.2086, 48 h) | MIC95 (Candida albicans [18]; cgmcc2.2086, 48 h) | MIC95 (Salmonella typhimurium; [26]) | MIC95 ([19]; ATCC 12228, 24 h) | MIC95 (Escherichia coli [20]) | also measured
H-AARIILRIRFR-NH2 | 4 µM | 4 µM | 4 µM | 4 µM | 8 µM | 16 µM | 2 µM | 4 µM | 4 µM | 4 µM | 16 µM | 2 µM | 4 µM | 32 µM | 8 µM | 8 µM | 16 µM | 4 µM | 2 µM | 16 µM | selectivity ratio [4]: 25.4; Wavelength of minimum CD band [7]: 200 nm; selectivity ratio [21]: 25.4; selectivity ratio [22]: 64; MIC95 (Escherichia coli [23]; K88, 24 h): 2 µM; MBC (Escherichia coli [24]): 4 µM; selectivity ratio [25]: 64
GENTAMICIN | 1 µM | – | – | – | – | – | 1 µM | – | – | – | 4 µM | 1 µM | – | – | 4 µM | – | – | – | – | 1 µM | MIC95 (Escherichia coli [2]): 0.5 µM; MBC>99.9 (Staphylococcus aureus [3]): 1 µM; MBC>99.9 (Staphylococcus aureus [5]): 16 µM; MIC95 (Candida albicans [6]): > 128 µM; MIC95 (Pseudomonas aeruginosa [8]): 1 µM; MIC95 (Candida tropicalis): > 128 µM; MIC95 (Escherichia coli [11]): 1 µM; MBC>99.9 [14]: 2 µM; MBC>99.9 (Pseudomonas aeruginosa [15]): 1 µM; MIC95 (Candida albicans [17]): > 128 µM; MIC95 (Candida albicans [18]): > 128 µM; MIC95 (Salmonella typhimurium; Salmonella enterica subsp. enterica serovar Typhimurium): 1 µM; MIC95 [19]: 1 µM; MIC95 (Escherichia coli [23]): 1 µM; MBC>99.9 (Escherichia coli [24]): 1 µM
CC[C@H](C)[C@H](NC(=O)CN)C(=O)NCC(=O)N[C@@H](C)C(=O)N[C@H](C(=O)N[C@@H](CC(C)C)C(=O)N[C@@H](CCCCN)C(=O)N[C@H](C(=O)N[C@@H](CC(C)C)C(=O)N[C@H](C(=O)N[C@H](C(=O)NCC(=O)N[C@@H](CC(C)C)C(=O)N1CCC[C@H]1C(=O)N[C@@H](C)C(=O)N[C@@H](CC(C)C)C(=O)N[C@H](C(=O)N[C@@H](CO)C(=O)N[C@@H](Cc1c[nH]c2ccccc12)C(=O)N[C@H](C(=O)N[C@@H](CCCCN)C(=O)N[C@@H](CCCNC(=N)N)C(=O)N[C@@H](CCCCN)C(=O)N[C@@H](CCCNC(=N)N)C(=O)N[C@@H](CCC(N)=O)C(=O)N[C@@H](CCC(N)=O)C(N)=O)[C@@H](C)CC)[C@@H](C)CC)[C@@H](C)O)[C@@H](C)O)C(C)C)C(C)C [MELITTIN] | 2 µM | 2 µM (≈ 5.69 µg/mL) | 8 µM (≈ 22.8 µg/mL) | 4 µM (≈ 11.4 µg/mL) | 4 µM | 2 µM (≈ 5.69 µg/mL) | 4 µM | 4 µM (≈ 11.4 µg/mL) | 2 µM (≈ 5.69 µg/mL) | 2 µM (≈ 5.69 µg/mL) | 8 µM | 4 µM | 4 µM (≈ 11.4 µg/mL) | 4 µM (≈ 11.4 µg/mL) | 4 µM | 4 µM | 4 µM | 2 µM (≈ 5.69 µg/mL) | 2 µM (≈ 5.69 µg/mL) | 4 µM | selectivity ratio [4]: 0.32; selectivity ratio [21]: 0.32; selectivity ratio [22]: 0.35; MIC95 (Escherichia coli [23]; K88, 24 h): 1 µM (≈ 2.85 µg/mL); MBC (Escherichia coli [24]): 2 µM (≈ 5.69 µg/mL); selectivity ratio [25]: 0.35
CC(C)(O/N=C(\C(=O)N[C@@H]1C(=O)N2C(C(=O)[O-])=C(C[n+]3ccccc3)CS[C@H]12)c1csc(N)n1)C(=O)O [CEFTAZIDIME] | 2 µM | 1 µM (≈ 0.547 µg/mL) | 32 µM (≈ 17.5 µg/mL) | 32 µM (≈ 17.5 µg/mL) | > 128 µM | 2 µM (≈ 1.09 µg/mL) | 16 µM | > 128 µM | 2 µM (≈ 1.09 µg/mL) | 2 µM (≈ 1.09 µg/mL) | 32 µM | 16 µM | 32 µM (≈ 17.5 µg/mL) | 4 µM (≈ 2.19 µg/mL) | 4 µM | > 128 µM | > 128 µM | 1 µM (≈ 0.547 µg/mL) | 16 µM (≈ 8.75 µg/mL) | 2 µM | MIC95 (Escherichia coli [23]; K88, 24 h): 1 µM (≈ 0.547 µg/mL); MBC (Escherichia coli [24]): 1 µM (≈ 0.547 µg/mL)
